Test results from ChEMBL document CHEMBL1149311, “Synthesis and antitumor activity of methyltriazene prodrugs simultaneously releasing DNA-methylating agents and the antiresistance drug O(6)-benzylguanine” (J Med Chem, 2004).

Columns and labels:
[1] = system: SF-268; test: Antitumor activity against human SF268 cells at 100 uM relative to control; format: functional
Procedure, shortened: (§1)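 NCI three-cell-line one-dose primary anticancer prescreen at 100 µM. Growth is expressed as % of untreated control cells, with the control taken as 100%.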

[2] = system: IGROV-1; test: Antitumor activity against human IGROV1 cells; format: functional; details: for CC50: read-out: Log LC50 (the source's name) (converted); for TGI: read-out: Log TGI (converted)
Procedure, shortened: (§2)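 Tested in the NCI in vitro disease-oriented human tumor cell screen. The endpoints are IC50 (molar concentration giving 50% growth inhibition), TGI (total growth inhibition) and LC50 (50% net cell death). The maximal concentration tested was 100 μM. Subpanel values are means of several individual cell lines.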

[3] = system: OVCAR-5; test: Antitumor activity against human OVCAR5 cells; format: functional; details: for CC50: read-out: Log LC50 (the source's name) (converted); for TGI: read-out: Log TGI (converted); procedure, shortened: as §2
[4] = system: ACHN; test: Antitumor activity against human ACHN cells; format: functional
Procedure, shortened: (§3)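 Tested in the NCI in vitro disease-oriented tumor cell screen, up to a top concentration of 100 µM. Read-outs: IC50 is the molar concentration giving 50% growth inhibition, TGI the concentration giving total growth inhibition, and LC50 the concentration giving 50% net cell death.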

[5] = system: NCI-H226; test: Antitumor activity against human NCI-H226 cells; format: functional; procedure, shortened: as §3
[6] = system: A549; test: Antitumor activity against human A549 cells; format: functional; details: for CC50: read-out: Log LC50 (the source's name) (converted); for TGI: read-out: Log TGI (converted); procedure, shortened: as §2
[7] = system: Malme-3M; test: Antitumor activity against human MALME-3M cells; format: functional; procedure, shortened: as §3
[8] = system: RXF 393; test: Antitumor activity against human RXF393 cells; format: functional; procedure, shortened: as §3
[9] = Antitumor activity against human NCI/ADR RES cells; format: functional; procedure, shortened: as §3
[10] = system: NCI-H23; test: Antitumor activity against human NCI-H23 cells; format: functional; details: for TGI: read-out: Log TGI (converted); procedure, shortened: as §2
[11] = system: SN12C; test: Antitumor activity against human SN12C cells; format: functional; procedure, shortened: as §3
[12] = system: HCC 2998; test: Antitumor activity against human HCC2998 cells; format: functional; procedure, shortened: as §3
[13] = system: RPMI-8226; test: Antitumor activity against human RPMI8226 cells; format: functional; details: for CC50: read-out: Log LC50 (the source's name) (converted); for TGI: read-out: Log TGI (converted); procedure, shortened: as §2
[14] = system: SK-MEL-5; test: Antitumor activity against human SK-MEL-5 cells; format: functional; details: for CC50: read-out: Log LC50 (the source's name) (converted); for TGI: read-out: Log TGI (converted); procedure, shortened: as §2
[15] = system: MCF7; test: Antitumor activity against human MCF7 cells at 100 uM relative to control; format: functional; procedure, shortened: as §1
[16] = system: NCI; test: Antitumor activity against human NCI breast cancer cell line panel; format: functional, cell-based; procedure, shortened: as §2
[17] = system: NCI-H522; test: Antitumor activity against human NCI-H522 cells; format: functional; procedure, shortened: as §3
[18] = system: MOLT-4; test: Antitumor activity against human MOLT4 cells; format: functional; procedure, shortened: as §3
[19] = system: A498; test: Antitumor activity against human A498 cells; format: functional; procedure, shortened: as §3
[20] = system: TK-10; test: Antitumor activity against human TK10 cells; format: functional; details: for CC50: read-out: Log LC50 (the source's name) (converted); for TGI: read-out: Log TGI (converted)
Procedure, shortened: (§4)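 NCI in vitro disease-oriented tumour cell line screen. Read-outs are IC50 (molar concentration giving 50% growth inhibition), TGI (molar concentration giving total inhibition of net growth) and LC50 (molar concentration giving 50% net cell death). The maximal concentration tested was 100 μM.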

[21] = system: COLO 205; test: Antitumor activity against human COLO 205 cells; format: functional; details: for CC50: read-out: Log LC50 (the source's name) (converted); for TGI: read-out: Log TGI (converted); procedure, shortened: as §2
[22] = system: NCI-H460; test: Antitumor activity against human NCI-H460 cells at 100 uM relative to control; format: functional; procedure, shortened: as §1
[23] = system: SF-539; test: Antitumor activity against human SF539 cells; format: functional; details: for CC50: read-out: Log LC50 (the source's name) (converted); for TGI: read-out: Log TGI (converted); procedure, shortened: as §2
[24] = system: OVCAR-8; test: Antitumor activity against human OVCAR8 cells; format: functional; details: for TGI: read-out: Log TGI (converted); procedure, shortened: as §2
[25] = system: carcinoma cell line; test: Antitumor activity against human NCI ovarian carcinoma cell line panel; format: functional, cell-based; procedure, shortened: as §2
[26] = system: NCI; test: Antitumor activity against human NCI prostate cancer cell line panel; format: functional, cell-based; procedure, shortened: as §2
[27] = system: CCRF-CEM; test: Antitumor activity against human CCRF-CEM cells; format: functional; procedure, shortened: as §3
[28] = system: UACC-62; test: Antitumor activity against human UACC62 cells; format: functional; details: for CC50: read-out: Log LC50 (the source's name) (converted); for TGI: read-out: Log TGI (converted); procedure, shortened: as §4
[29] = system: HT-29; test: Antitumor activity against human HT29 cells; format: functional; procedure, shortened: as §3
[30] = system: HCT-116; test: Antitumor activity against human HCT116 cells; format: functional; details: for CC50: read-out: Log LC50 (the source's name) (converted); for TGI: read-out: Log TGI (converted); procedure, shortened: as §2
[31] = system: NCI-H460; test: Antitumor activity against human NCI-H460 cells at 50 uM relative to control; format: functional
Procedure, shortened: (§5)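 Tested in the NCI three-cell-line one-dose primary anticancer prescreen. The read-out is growth as % of untreated control cells (100%) at 50 μM.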

[32] = system: SR; test: Antitumor activity against human SR cells; format: functional; procedure, shortened: as §4
[33] = system: SF-268; test: Antitumor activity against human SF268 cells at 50 uM relative to control; format: functional; procedure, shortened: as §5
[34] = system: MCF7; test: Antitumor activity against human MCF7 cells at 50 uM relative to control; format: functional; procedure, shortened: as §5
[35] = read-out: Log LC50 (the source's name) (converted)
[36] = read-out: LC50 (the source's name)

CN(/N=N/c1nc(OCc2ccccc2)c2nc[nH]c2n1)C(=O)N(C)/N=N/c1nc(OCc2ccccc2)c2nc[nH]c2n1
Activity [1]: 46%
GI50 [2]: 34.7 µM
CC50 [2]: > 100 µM
TGI [2]: > 100 µM
GI50 [3]: 63.1 µM
CC50 [3]: > 100 µM
TGI [3]: > 100 µM
GI50 [4]: 31.6 µM
CC50 [4, 35]: > 100 µM
TGI ([4]; read-out: Log TGI (converted)): > 100 µM
GI50 [5]: 38.9 µM
CC50 [5, 35]: > 100 µM
TGI ([5]; read-out: Log TGI (converted)): > 100 µM
CC50 [6]: > 100 µM
TGI [6]: > 100 µM
GI50 [7]: 40.7 µM
CC50 [7, 35]: > 100 µM
TGI ([7]; read-out: Log TGI (converted)): > 100 µM
GI50 [8]: 79.4 µM
CC50 [8, 35]: > 100 µM
TGI ([8]; read-out: Log TGI (converted)): > 100 µM
GI50 [9]: 46.8 µM
CC50 [9, 35]: > 100 µM
TGI ([9]; read-out: Log TGI (converted)): > 100 µM
GI50 [10]: 34.7 µM
LC50 (50% net cell kill) [10]: > 100 µM
TGI [10]: > 100 µM
GI50 [11]: 56.2 µM
CC50 [11, 35]: > 100 µM
TGI ([11]; read-out: Log TGI (converted)): > 100 µM
GI50 [12]: 19.5 µM
CC50 [12, 35]: > 100 µM
TGI ([12]; read-out: Log TGI (converted)): 81.3 µM
GI50 [13]: 38 µM
CC50 [13]: > 100 µM
TGI [13]: > 100 µM
GI50 [14]: 20.9 µM
CC50 [14]: > 100 µM
TGI [14]: 61.7 µM
Activity [15]: 74%
IC50 [16]: 39 µM
TGI [16]: > 100 µM
GI50 [17]: 39.8 µM
CC50 [17, 35]: > 100 µM
TGI ([17]; read-out: Log TGI (converted)): > 100 µM
GI50 [18]: 53.7 µM
CC50 [18, 35]: > 100 µM
TGI ([18]; read-out: Log TGI (converted)): > 100 µM
GI50 [19]: 19.5 µM
CC50 [19, 35]: > 100 µM
TGI ([19]; read-out: Log TGI (converted)): 53.7 µM
GI50 [20]: 26.9 µM
CC50 [20]: > 100 µM
TGI [20]: > 100 µM
GI50 [21]: 37.2 µM
CC50 [21]: > 100 µM
TGI [21]: > 100 µM
Activity [22]: 58%
GI50 [23]: 38 µM
CC50 [23]: > 100 µM
TGI [23]: > 100 µM
GI50 [24]: 51.3 µM
LC50 (concentration giving 50% net cell death) [24]: > 100 µM
TGI [24]: > 100 µM
IC50 [25]: 50 µM
TGI [25]: > 100 µM
IC50 [26]: 40 µM
TGI [26]: > 100 µM
GI50 [27]: 50.1 µM
CC50 [27, 35]: > 100 µM
TGI ([27]; read-out: Log TGI (converted)): > 100 µM
GI50 [28]: 30.9 µM
CC50 [28]: > 100 µM
TGI [28]: > 100 µM
GI50 [29]: 60.3 µM
CC50 [29, 35]: > 100 µM
TGI ([29]; read-out: Log TGI (converted)): > 100 µM
GI50 [30]: 35.5 µM
CC50 [30]: > 100 µM
TGI [30]: > 100 µM

CN(/N=N/c1nc(OCc2ccccc2)c2nc[nH]c2n1)C(=O)Oc1ccc([N+](=O)[O-])cc1
Activity [31]: 0%
GI50 [2]: 12.3 µM
CC50 [2]: > 50.1 µM
TGI [2]: 30.9 µM
GI50 [3]: 11.5 µM
CC50 [3]: > 50.1 µM
TGI [3]: > 50.1 µM
GI50 [6]: 12 µM
CC50 [6]: 50.1 µM
TGI [6]: 31.6 µM
GI50 [10]: 8.51 µM
LC50 (50% net cell kill) [10]: 32.4 µM
TGI [10]: 16.2 µM
GI50 [13]: 9.12 µM
CC50 [13]: > 50.1 µM
TGI [13]: > 50.1 µM
GI50 [14]: 6.92 µM
CC50 [14]: 38.9 µM
TGI [14]: 16.2 µM
IC50 [16]: 10 µM
TGI [16]: 30 µM
CC50 [16, 36]: 50 µM
GI50 [20]: 12 µM
CC50 [20]: > 50.1 µM
TGI [20]: 33.9 µM
GI50 [21]: 10.2 µM
CC50 [21]: > 50.1 µM
TGI [21]: 29.5 µM
GI50 [23]: 9.77 µM
CC50 [23]: > 50.1 µM
TGI [23]: 28.8 µM
GI50 [32]: 26.3 µM
CC50 [32, 35]: > 50.1 µM
TGI ([32]; read-out: Log TGI (converted)): > 50.1 µM
GI50 [24]: 9.77 µM
LC50 (concentration giving 50% net cell death) [24]: > 50.1 µM
TGI [24]: 26.3 µM
IC50 [25]: 12 µM
TGI [25]: 34 µM
CC50 [25, 36]: 50 µM
IC50 [26]: 10 µM
TGI [26]: 23 µM
CC50 [26, 36]: 46 µM
GI50 [28]: 7.59 µM
CC50 [28]: 30.9 µM
TGI [28]: 15.1 µM
GI50 [30]: 8.71 µM
CC50 [30]: 29.5 µM
TGI [30]: 15.8 µM
Activity [33]: 4%
Activity [34]: 1%
